From ChEMBL document CHEMBL1127344, “Tridentate ligands containing the SNS donor atom set as a novel backbone for the development of technetium brain-imaging agents” (J Med Chem, 1994)

Assays:
Rattus norvegicus [1] = species on record: Rattus norvegicus; experiment: Tested for biodistribution of compound at 10 min in rat stomach; format: ADME, organism-based; details: in vivo
Summary of the method: (§1)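 Wistar rats under ether anesthesia were dosed through the femoral vein with 0.1 mL of 99mTc complex (3-6 μCi) and dissected 5-60 min pi. Tissue radioactivity was γ-counted against a 1% injected-dose standard and expressed as % dose/organ. Blood and muscle were calculated from sample weight assuming 7% and 43% of body weight.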

Mus musculus [2] = species on record: Mus musculus; experiment: Tested for biodistribution of compound at 5 min in mice intestine; format: ADME, organism-based; details: in vivo
Summary of the method: (§2)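 Male Swiss albino mice, at least five per group, received HPLC-purified 99mTc complex by tail vein. The complex was reconstituted in 50% methanol (0.1 mL, 2-3 μCi). Mice were killed by cardiectomy under light ether at 1-60 min pi. Organs were weighed and γ-counted against a 1% injected-dose standard to give % dose/organ. Blood and muscle were taken as 7% and 43% of body weight.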

Mus musculus [3] = species on record: Mus musculus; experiment: Tested for biodistribution of compound at 5 min in mice spleen; format: ADME, organism-based; details: in vivo; summary of the method: as §2
Mus musculus [4] = species on record: Mus musculus; experiment: Tested for biodistribution of compound at 10 min in mice kidney; format: ADME, organism-based; details: in vivo
Summary of the method: (§3)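 Male Swiss albino mice, at least five per group, received 0.1 mL (2-3 μCi) of HPLC-purified 99mTc complex reconstituted in 50% methanol by tail vein. They were killed by cardiectomy under light ether anesthesia at set times (1-60 min pi). Organs were weighed and γ-counted against a 1% injected-dose standard to give % dose/organ. Blood and muscle were taken as 7% and 43% of body weight.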

Rattus norvegicus [5] = species on record: Rattus norvegicus; experiment: Tested for biodistribution of compound at 5 min in rat blood; format: ADME, organism-based; details: in vivo
Mus musculus [6] = species on record: Mus musculus; experiment: Tested for biodistribution of compound at 5 min in mice muscle; format: ADME, organism-based, Muscle tissue; details: in vivo; summary of the method: as §2
Rattus norvegicus [7] = species on record: Rattus norvegicus; experiment: Tested for biodistribution of compound at 30 min in rat kidney; format: ADME, organism-based; details: in vivo, 0.5 h; summary of the method: as §1
Mus musculus [8] = species on record: Mus musculus; experiment: Tested for biodistribution of compound at 30 min in mice lungs; format: ADME, organism-based, Lung; details: in vivo, 0.5 h; summary of the method: as §3
Rattus norvegicus [9] = species on record: Rattus norvegicus; experiment: Tested for biodistribution of compound at 30 min in rat spleen; format: ADME, organism-based; details: in vivo, 0.5 h
Mus musculus [10] = species on record: Mus musculus; experiment: Tested for biodistribution of compound at 30 min in mice urine; format: ADME, organism-based; details: in vivo, 0.5 h; summary of the method: as §3
Mus musculus [11] = species on record: Mus musculus; experiment: Tested for biodistribution of compound at 60 min in mice stomach; format: ADME, organism-based; details: in vivo, 1 h; summary of the method: as §2
Mus musculus [12] = species on record: Mus musculus; experiment: Tested for biodistribution of compound at 10 min in mice intestine; format: ADME, organism-based; details: in vivo; summary of the method: as §3
Mus musculus [13] = species on record: Mus musculus; experiment: Tested for biodistribution of compound at 1 min in mice blood; format: ADME, organism-based; details: in vivo; summary of the method: as §3
Rattus norvegicus [14] = species on record: Rattus norvegicus; experiment: Tested for biodistribution of compound at 10 min in rat spleen; format: ADME, organism-based; details: in vivo; summary of the method: as §1
Rattus norvegicus [15] = species on record: Rattus norvegicus; experiment: Tested for biodistribution of compound at 30 min in rat blood; format: ADME, organism-based; details: in vivo, 0.5 h; summary of the method: as §1
Mus musculus [16] = species on record: Mus musculus; experiment: Tested for biodistribution of compound at 5 min in mice liver; format: ADME, organism-based; details: in vivo; summary of the method: as §2
Mus musculus [17] = species on record: Mus musculus; experiment: Tested for biodistribution of compound at 1 min in mice brain; format: ADME, organism-based; details: in vivo; summary of the method: as §3
Mus musculus [18] = species on record: Mus musculus; experiment: Tested for biodistribution of compound at 60 min in mice liver; format: ADME, organism-based; details: in vivo, 1 h; summary of the method: as §2
Rattus norvegicus [19] = species on record: Rattus norvegicus; experiment: Tested for biodistribution of compound at 60 min in rat blood; format: ADME, organism-based; details: in vivo, 1 h
Mus musculus [20] = species on record: Mus musculus; experiment: Tested for biodistribution of compound at 60 min in mice heart; format: ADME, organism-based; details: in vivo, 1 h; summary of the method: as §2
Mus musculus [21] = species on record: Mus musculus; experiment: Tested for biodistribution of compound at 10 min in mice liver; format: ADME, organism-based; details: in vivo; summary of the method: as §3
Mus musculus [22] = species on record: Mus musculus; experiment: Tested for biodistribution of compound at 30 min in mice kidney; format: ADME, organism-based; details: in vivo, 0.5 h; summary of the method: as §3
Mus musculus [23] = species on record: Mus musculus; experiment: Tested for biodistribution of compound at 1 min in mice lungs; format: ADME, organism-based, Lung; details: in vivo; summary of the method: as §3
Mus musculus [24] = species on record: Mus musculus; experiment: Tested for biodistribution of compound at 60 min in mice brain; format: ADME, organism-based; details: in vivo, 1 h; summary of the method: as §2
Mus musculus [25] = species on record: Mus musculus; experiment: Tested for biodistribution of compound at 5 min in mice lungs; format: ADME, organism-based, Lung; details: in vivo; summary of the method: as §2
Mus musculus [26] = species on record: Mus musculus; experiment: Tested for biodistribution of compound at 1 min in mice spleen; format: ADME, organism-based; details: in vivo; summary of the method: as §3
Rattus norvegicus [27] = species on record: Rattus norvegicus; experiment: Tested for biodistribution of compound at 5 min in rat s. intestine; format: ADME, organism-based; details: in vivo
Rattus norvegicus [28] = species on record: Rattus norvegicus; experiment: Tested for biodistribution of compound at 10 min in rat muscle; format: ADME, organism-based, Muscle tissue; details: in vivo; summary of the method: as §1
Rattus norvegicus [29] = species on record: Rattus norvegicus; experiment: Tested for biodistribution of compound at 60 min in rat kidney; format: ADME, organism-based; details: in vivo, 1 h
Mus musculus [30] = species on record: Mus musculus; experiment: Tested for biodistribution of compound at 10 min in mice brain; format: ADME, organism-based; details: in vivo; summary of the method: as §3
Mus musculus [31] = species on record: Mus musculus; experiment: Tested for biodistribution of compound at 60 min in mice blood; format: ADME, organism-based; details: in vivo, 1 h; summary of the method: as §2
Mus musculus [32] = species on record: Mus musculus; experiment: Tested for biodistribution of compound at 60 min in mice spleen; format: ADME, organism-based; details: in vivo, 1 h; summary of the method: as §2
Mus musculus [33] = species on record: Mus musculus; experiment: Tested for biodistribution of compound at 10 min in mice muscle; format: ADME, organism-based, Muscle tissue; details: in vivo; summary of the method: as §3
Rattus norvegicus [34] = species on record: Rattus norvegicus; experiment: Tested for biodistribution of compound at 5 min in rat brain; format: ADME, organism-based; details: in vivo
Rattus norvegicus [35] = species on record: Rattus norvegicus; experiment: Tested for biodistribution of compound at 60 min in rat heart; format: ADME, organism-based; details: in vivo, 1 h
Mus musculus [36] = species on record: Mus musculus; experiment: Tested for biodistribution of compound at 5 min in mice heart; format: ADME, organism-based; details: in vivo; summary of the method: as §2
Rattus norvegicus [37] = species on record: Rattus norvegicus; experiment: Tested for biodistribution of compound at 60 min in rat brain; format: ADME, organism-based; details: in vivo, 1 h
Mus musculus [38] = species on record: Mus musculus; experiment: Tested for biodistribution of compound at 30 min in mice liver; format: ADME, organism-based; details: in vivo, 0.5 h; summary of the method: as §3
Mus musculus [39] = species on record: Mus musculus; experiment: Tested for biodistribution of compound at 10 min in mice blood; format: ADME, organism-based; details: in vivo; summary of the method: as §3
Mus musculus [40] = species on record: Mus musculus; experiment: Tested for biodistribution of compound at 5 min in mice brain; format: ADME, organism-based; details: in vivo; summary of the method: as §2
Mus musculus [41] = species on record: Mus musculus; experiment: Tested for biodistribution of compound at 10 min in mice heart; format: ADME, organism-based; details: in vivo; summary of the method: as §3
Mus musculus [42] = species on record: Mus musculus; experiment: Tested for biodistribution of compound at 10 min in mice stomach; format: ADME, organism-based; details: in vivo; summary of the method: as §3
Mus musculus [43] = species on record: Mus musculus; experiment: Tested for biodistribution of compound at 60 min in mice kidney; format: ADME, organism-based; details: in vivo, 1 h; summary of the method: as §2
Mus musculus [44] = species on record: Mus musculus; experiment: Tested for biodistribution of compound at 30 min in mice muscle; format: ADME, organism-based, Muscle tissue; details: in vivo, 0.5 h; summary of the method: as §3
Mus musculus [45] = species on record: Mus musculus; experiment: Tested for biodistribution of compound at 30 min in mice intestine; format: ADME, organism-based; details: in vivo, 0.5 h; summary of the method: as §3
Mus musculus [46] = species on record: Mus musculus; experiment: Tested for biodistribution of compound at 30 min in mice blood; format: ADME, organism-based; details: in vivo, 0.5 h; summary of the method: as §3
Mus musculus [47] = species on record: Mus musculus; experiment: Tested for biodistribution of compound at 30 min in mice brain; format: ADME, organism-based; details: in vivo, 0.5 h; summary of the method: as §3
Mus musculus [48] = species on record: Mus musculus; experiment: Tested for biodistribution of compound at 60 min in mice muscle; format: ADME, organism-based, Muscle tissue; details: in vivo, 1 h; summary of the method: as §2

[4-methoxythio)phenolato][N,N-bis(2-mercaptoethyl)-N',N'-diethylethylenediamine] oxotechnetium
Dose/organ (Rattus norvegicus [1]): 2.37% | Dose/organ (Mus musculus [2]): 8.31% | Dose/organ (Mus musculus [3]): 0.28% | Dose/organ (Mus musculus [4]): 3.18% | Dose/organ (Rattus norvegicus [5]): 18.89% | Dose/organ (Mus musculus [6]): 24.17% | Dose/organ (Rattus norvegicus [7]): 6.33% | Dose/organ (Mus musculus [8]): 3.09% | Dose/organ (Rattus norvegicus [9]): 0.3% | Dose/organ (Mus musculus [10]): 5.06% | Dose/organ (Mus musculus [11]): 2.34% | Dose/organ (Mus musculus [12]): 9.61% | Dose/organ (Mus musculus [13]): 5.24% | Dose/organ (Rattus norvegicus [14]): 0.77% | Dose/organ (Rattus norvegicus [15]): 7.47% | Dose/organ (Mus musculus [16]): 10.73% | Dose/organ (Mus musculus [17]): 3.56% | Dose/organ (Mus musculus [18]): 35.12% | Dose/organ (Rattus norvegicus [19]): 4.8% | Dose/organ (Mus musculus [20]): 0.12% | Dose/organ (Mus musculus [21]): 14.14% | Dose/organ (Mus musculus [22]): 2.19% | Dose/organ (Mus musculus [23]): 27.19% | Dose/organ (Mus musculus [24]): 1.54% | Dose/organ (Mus musculus [25]): 15.37% | Dose/organ (Mus musculus [26]): 0.03% | Dose/organ (Rattus norvegicus [27]): 5.96% | Dose/organ (Rattus norvegicus [28]): 27.89% | Dose/organ (Rattus norvegicus [29]): 8.73% | Dose/organ (Mus musculus [30]): 2.47% | Dose/organ (Mus musculus [31]): 1.21% | Dose/organ (Mus musculus [32]): 0.21% | Dose/organ (Mus musculus [33]): 16.49% | Dose/organ (Rattus norvegicus [34]): 1.45% | Dose/organ (Rattus norvegicus [35]): 0.15% | Dose/organ (Mus musculus [36]): 0.74% | Dose/organ (Rattus norvegicus [37]): 0.46% | Dose/organ (Mus musculus [38]): 25.58% | Dose/organ (Mus musculus [39]): 1.53% | Dose/organ (Mus musculus [40]): 3.01% | Dose/organ (Mus musculus [41]): 0.46% | Dose/organ (Mus musculus [42]): 1.2% | Dose/organ (Mus musculus [43]): 1.59% | Dose/organ (Mus musculus [44]): 8.18% | Dose/organ (Mus musculus [45]): 18.99% | Dose/organ (Mus musculus [46]): 1.29% | Dose/organ (Mus musculus [47]): 1.71% | Dose/organ (Mus musculus [48]): 6.86%
